ChEMBL document CHEMBL3808334, “Synthesis and in vitro evaluation of novel triazine analogues as anticancer agents and their interaction studies with bovine serum albumin” (Eur J Med Chem, 2016)

Assays:
[1] = Growth inhibition of human Hs 578T cells assessed as cell growth at 10^-8 M incubated for 48 hrs by sulforhodamine B assay; type: functional; settings: read-out: Activity
[2] = Growth inhibition of human BT549 cells incubated for 48 hrs by sulforhodamine B assay; type: functional; settings: BT-549, 48 h
Method in brief: (§1)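 Five-dose assay: five concentrations from 10-fold or ½-log serial dilutions. Cells are plated at 5,000–40,000 per well according to doubling time, grown 24 h, then exposed 48 h at 37 °C, 5% CO₂. Fixed with cold 50% TCA (final addition) for 60 min at 4 °C and stained with 0.4% SRB in 1% acetic acid. Bound dye is solubilized in 10 mM Tris base and read at 515 nm. GI₅₀ is where [(Ti−Tz)/(C−Tz)]×100 = 50, with a time-zero plate as Tz.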

SK-MEL-28 = assay: Growth inhibition of human SK-MEL-28 cells incubated for 48 hrs by sulforhodamine B assay; type: functional; settings: SK-MEL-28, 48 h
Method in brief: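 Cells were plated at 5,000–40,000 per well according to doubling time and preincubated 24 h at 37 °C in 5% CO2; time-zero plates were then TCA-fixed. Five concentrations (10-fold or ½-log dilutions, DMSO stock) were incubated 48 h. Cells were TCA-fixed, stained with 0.4% SRB and read at 515 nm. GI50 was taken where [(Ti−Tz)/(C−Tz)]×100 = 50.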

[3] = Growth inhibition of human HOP92 cells assessed as cell growth at 10^-8 M incubated for 48 hrs by sulforhodamine B assay; type: functional; settings: HOP-92, 48 h, read-out: Activity
[4] = Growth inhibition of human DU145 cells assessed as cell growth at 10^-8 M incubated for 48 hrs by sulforhodamine B assay; type: functional; settings: DU-145, 48 h, read-out: Activity
Method in brief: (§2)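 Cells seeded at 5,000–40,000/well according to doubling time and preincubated 24 h at 37 °C, 5% CO2. Time-zero plates were TCA-fixed. DMSO concentrate was diluted in medium with 50 µg/ml gentamicin to give five concentrations (10-fold or ½ log steps), then exposed 48 h. Cells were TCA-fixed, stained with 0.4% SRB and read at 515 nm. Percent growth was taken against time-zero and control; GI50, TGI and LC50 derived.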

[5] = Growth inhibition of human RPMI8226 cells assessed as cell growth at 10^-7 M incubated for 48 hrs by sulforhodamine B assay; type: functional; settings: RPMI-8226, 48 h, read-out: Activity
ACHN = assay: Growth inhibition of human ACHN cells assessed as cell growth at 10 uM incubated for 48 hrs by sulforhodamine B assay; type: functional; settings: read-out: Activity
Method in brief: (§3)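 One-dose screen at 10 µM final. Cells are plated at 5,000–40,000 per well according to doubling time and preincubated 24 h at 37 °C, 5% CO₂. Compound (DMSO stock diluted in medium with 50 µg/ml gentamicin) is then added for 48 h. Growth percent is read by sulforhodamine B staining, absorbance at 515 nm.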

[6] = Growth inhibition of human Caki1 cells incubated for 48 hrs by sulforhodamine B assay; type: functional; settings: CAKI-1, 48 h; method in brief: as §2
[7] = Growth inhibition of human SKOV3 cells assessed as cell growth at 10^-5 M incubated for 48 hrs by sulforhodamine B assay; type: functional; settings: SK-OV-3, 48 h, read-out: Activity
M14 = assay: Growth inhibition of human M14 cells assessed as cell growth at 10^-8 M incubated for 48 hrs by sulforhodamine B assay; type: functional; settings: M14, 48 h, read-out: Activity
MDA-MB-231 = assay: Growth inhibition of human MDA-MB-231 cells assessed as cell growth at 10^-4 M incubated for 48 hrs by sulforhodamine B assay; type: functional; settings: MDA-MB-231, 48 h, read-out: Activity
A549 = assay: Growth inhibition of human A549/ATCC cells assessed as cell growth at 10 uM incubated for 48 hrs by sulforhodamine B assay; type: functional; settings: A549, 48 h, read-out: Activity; method in brief: as §3
[8] = Growth inhibition of human TK10 cells assessed as cell growth at 10^-6 M incubated for 48 hrs by sulforhodamine B assay; type: functional; settings: TK-10, 48 h, read-out: Activity
[9] = Growth inhibition of human PC3 cells assessed as cell growth at 10^-6 M incubated for 48 hrs by sulforhodamine B assay; type: functional; settings: PC-3, 48 h, read-out: Activity
[10] = Growth inhibition of human LOXIMVI cells assessed as cell growth at 10 uM incubated for 48 hrs by sulforhodamine B assay; type: functional; settings: LOX IMVI, read-out: Activity
SN12C [11] = assay: Growth inhibition of human SN12C cells assessed as cell growth at 10^-5 M incubated for 48 hrs by sulforhodamine B assay; type: functional; settings: read-out: Activity
A498 [12] = assay: Growth inhibition of human A498 cells assessed as cell growth at 10^-5 M incubated for 48 hrs by sulforhodamine B assay; type: functional; settings: A498, 48 h, read-out: Activity; method in brief: as §1
MDA-MB-435 = assay: Growth inhibition of human MDA-MB-435 cells assessed as cell growth at 10^-5 M incubated for 48 hrs by sulforhodamine B assay; type: functional; settings: MDA-MB-435, 48 h, read-out: Activity
[13] = Growth inhibition of human MOLT4 cells assessed as cell growth at 10 uM incubated for 48 hrs by sulforhodamine B assay; type: functional; settings: MOLT-4, 48 h, read-out: Activity
HT-29 = assay: Growth inhibition of human HT-29 cells assessed as cell growth at 10^-8 M incubated for 48 hrs by sulforhodamine B assay; type: functional; settings: HT-29, 48 h, read-out: Activity
[14] = Growth inhibition of human renal cancer cells incubated for 48 hrs by sulforhodamine B assay; type: functional; settings: Cancer cell lines; for CC50: read-out: LC50 (the source's name)
Albumin = Albumin (Bos taurus, UniProt P02769); assay: Binding affinity to bovine serum albumin assessed as isoemissive point up to 20 uM by fluorescence spectroscopic analysis relative to control; type: ADME; settings: cattle, isolated protein
Albumin, sequence (P02769 whole entry): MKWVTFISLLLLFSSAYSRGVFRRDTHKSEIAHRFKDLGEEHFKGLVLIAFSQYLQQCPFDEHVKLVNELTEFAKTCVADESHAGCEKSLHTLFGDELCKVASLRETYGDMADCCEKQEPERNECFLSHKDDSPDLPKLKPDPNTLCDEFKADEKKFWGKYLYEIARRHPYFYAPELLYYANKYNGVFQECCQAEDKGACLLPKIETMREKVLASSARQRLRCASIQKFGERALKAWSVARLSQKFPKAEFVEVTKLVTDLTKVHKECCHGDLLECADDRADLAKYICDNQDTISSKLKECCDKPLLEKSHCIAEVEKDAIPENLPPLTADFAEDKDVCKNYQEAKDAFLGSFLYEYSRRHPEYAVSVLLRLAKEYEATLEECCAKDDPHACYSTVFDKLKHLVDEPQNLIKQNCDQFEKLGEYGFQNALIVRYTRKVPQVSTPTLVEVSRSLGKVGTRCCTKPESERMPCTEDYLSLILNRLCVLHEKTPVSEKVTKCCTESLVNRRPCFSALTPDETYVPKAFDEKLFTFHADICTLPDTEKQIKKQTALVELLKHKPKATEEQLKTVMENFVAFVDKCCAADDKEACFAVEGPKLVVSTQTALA
Method in brief: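 Fluorescence titration of 10 µM BSA in 0.1 M phosphate buffer pH 7.4 with compound at 0–20 µM, diluted from DMSO stocks. Excitation 280 nm, slit 10 nm, 1 cm quartz cell, 300 K. Changes in the 350 nm Trp emission, new bands near 370–373 nm and isoemissive points are read against BSA alone.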

SN12C [15] = assay: Growth inhibition of human SN12C cells assessed as cell growth at 10 uM incubated for 48 hrs by sulforhodamine B assay; type: functional; settings: read-out: Activity
EKVX = assay: Growth inhibition of human EKVX cells assessed as cell growth at 10^-4 M incubated for 48 hrs by sulforhodamine B assay; type: functional; settings: read-out: Activity; method in brief: as §2
A498 [16] = assay: Growth inhibition of human A498 cells assessed as cell growth at 10^-4 M incubated for 48 hrs by sulforhodamine B assay; type: functional; settings: A498, 48 h, read-out: Activity; method in brief: as §1
[17] = read-out: pLC50 (the source's name) (converted)
[18] = read-out: LC50 (the source's name)

**Q.** What does the source list for Clc1ccc(-c2nc(Nc3ccc(-c4nc5ccccc5[nH]4)cc3)nc(N3CCOCC3)n2)cc1?
**A.** growth at 0.01 µM [1]: 90%; GI50 ([2]; read-out: GI50): 1.73 µM; TGI ([2]; read-out: TGI): 3.68 µM; GI50 ([2]; read-out: pGI50 (converted)): 1.74 µM; TGI ([2]; read-out: pTGI (converted)): 3.72 µM; GI50 (SK-MEL-28; read-out: GI50): 1.6 µM; TGI (SK-MEL-28; read-out: TGI): 3.22 µM; GI50 (SK-MEL-28; read-out: pGI50 (converted)): 1.58 µM; TGI (SK-MEL-28; read-out: pTGI (converted)): 3.24 µM; growth at 0.01 µM [3]: 90%; growth at 0.01 µM [4]: 101%; growth at 0.1 µM [5]: 99%; growth at 10 µM (ACHN): -90.6%; LC50 [6]: 5.23 µM; GI50 ([6]; read-out: GI50): 1.41 µM; TGI ([6]; read-out: TGI): 2.72 µM; GI50 ([6]; read-out: pGI50 (converted)): 1.41 µM; CC50 [6, 17]: 5.25 µM; TGI ([6]; read-out: pTGI (converted)): 2.69 µM; growth at 10 µM [7]: -96%; growth at 0.01 µM (M14): 94%; growth at 100 µM (MDA-MB-231): -22%; growth at 10 µM (A549): -75.2%; growth at 1 µM [8]: 110%; growth at 1 µM [9]: 13%; growth at 10 µM [10]: -93%; growth at 10 µM (SN12C [11]): -77%; growth at 10 µM (A498 [12]): -83%; growth at 10 µM (MDA-MB-435): -98%; growth at 10 µM [13]: -91.6%; growth at 0.01 µM (HT-29): 104%; GI50 [14]: 1.11 µM; TGI [14]: 2.25 µM; CC50 [14]: 5.6 µM; Activity (Albumin): 349 nm; growth at 10 µM (SN12C [15]): -79.5%; growth at 100 µM (EKVX): -15%; growth at 100 µM (A498 [16]): -48%

**Q.** For c1ccc2[nH]c(-c3ccc(Nc4nc(N5CCCCC5)nc(N5CCOCC5)n4)cc3)nc2c1, which growth at 0.01 µM [1] is on record?
**A.** 96%

**Q.** What about the GI50 ([2]; read-out: GI50) of the same molecule?
**A.** 2.07 µM

**Q.** What about the CC50 [2, 18] of the same molecule?
**A.** 92.7 µM

**Q.** And the TGI ([2]; read-out: TGI)?
**A.** 5.2 µM

**Q.** What about the GI50 ([2]; read-out: pGI50 (converted)) of the same molecule?
**A.** 2.09 µM

**Q.** What about the CC50 [2, 17] of the same molecule?
**A.** 93.3 µM

**Q.** And the TGI ([2]; read-out: pTGI (converted))?
**A.** 5.25 µM

**Q.** And the GI50 (SK-MEL-28; read-out: GI50)?
**A.** 1.8 µM

**Q.** And the CC50 (SK-MEL-28; [18])?
**A.** 8.97 µM

**Q.** And the TGI (SK-MEL-28; read-out: TGI)?
**A.** 4.02 µM

**Q.** What about the GI50 (SK-MEL-28; read-out: pGI50 (converted)) of the same molecule?
**A.** 1.82 µM

**Q.** What about the CC50 (SK-MEL-28; [17]) of the same molecule?
**A.** 8.91 µM

**Q.** And the TGI (SK-MEL-28; read-out: pTGI (converted))?
**A.** 3.98 µM

**Q.** What about the growth at 0.01 µM [3] of the same molecule?
**A.** 92%

**Q.** And the growth at 0.01 µM [4]?
**A.** 102%

**Q.** And the growth at 0.1 µM [5]?
**A.** 95%

**Q.** And the growth at 10 µM (ACHN)?
**A.** 22.9%

**Q.** What about the GI50 ([6]; read-out: GI50) of the same molecule?
**A.** 1.81 µM

**Q.** What about the TGI ([6]; read-out: TGI) of the same molecule?
**A.** 4.08 µM

**Q.** What about the GI50 ([6]; read-out: pGI50 (converted)) of the same molecule?
**A.** 1.82 µM

**Q.** And the TGI ([6]; read-out: pTGI (converted))?
**A.** 4.07 µM

**Q.** What about the growth at 10 µM [7] of the same molecule?
**A.** -37%

**Q.** And the growth at 0.01 µM (M14)?
**A.** 95%

**Q.** And the growth at 100 µM (MDA-MB-231)?
**A.** -16%

**Q.** And the growth at 10 µM (A549)?
**A.** 13.9%

**Q.** What about the growth at 1 µM [8] of the same molecule?
**A.** 105%

**Q.** And the growth at 1 µM [9]?
**A.** 101%

**Q.** What about the growth at 10 µM [10] of the same molecule?
**A.** -77.1%

**Q.** And the growth at 10 µM (SN12C [11])?
**A.** 32%

**Q.** And the growth at 10 µM (A498 [12])?
**A.** -51%

**Q.** And the growth at 10 µM (MDA-MB-435)?
**A.** -48%

**Q.** What about the growth at 10 µM [13] of the same molecule?
**A.** 13.7%

**Q.** And the growth at 0.01 µM (HT-29)?
**A.** 105%

**Q.** What about the GI50 [14] of the same molecule?
**A.** 2.46 µM

**Q.** And the TGI [14]?
**A.** 11.8 µM

**Q.** What about the CC50 [14] of the same molecule?
**A.** 8.29 µM

**Q.** What about the Activity (Albumin) of the same molecule?
**A.** 350 nm

**Q.** And the growth at 10 µM (SN12C [15])?
**A.** 52.4%

**Q.** What about the growth at 100 µM (EKVX) of the same molecule?
**A.** 1%

**Q.** What about the growth at 100 µM (A498 [16]) of the same molecule?
**A.** -90%
